Results: ChEMBL document CHEMBL3124905, “Isothiocoumarin-3-carboxylic acid derivatives: synthesis, anticancer and antitrypanosomal activity evaluation” (Eur J Med Chem, 2014)

How the values were obtained:
[1] = Growth inhibition of human HOP92 cells after 48 hrs by SRB assay; type: functional; settings: HOP-92, 48 h
Method in brief: (§1)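 NCI five-dose assay against the ~60-cell-line panel (nine cancer types). Tenfold dilutions from 10−4 to 10−8 M were used with continuous 48-h exposure and SRB absorbance readout. Percent growth was computed from time-zero, control and treated absorbances. GI50 is the concentration giving 50% lower net protein increase than controls. Values not reached are reported as beyond the tested range.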

NCI-H23 = assay: Growth inhibition of human NCI-H23 cells after 48 hrs by SRB assay; type: functional; settings: NCI-H23, 48 h; method in brief: as §1
PC-3 = assay: Growth inhibition of human PC3 cells after 48 hrs by SRB assay; type: functional; settings: PC-3, 48 h; method in brief: as §1
[2] = Acute toxicity in ip dosed white mouse; type: organism-based; settings: in vivo
Method in brief: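 White male mice, 23-25 g, dosed intraperitoneally with compound dissolved in 0.9% NaCl saline plus 1-2 drops Polysorbate 80 (Tween-80). Solutions prepared immediately before use. Doses ranged 100-1000 mg/kg, testing 4 or 5 doses with 6 animals per dose. LD50 derived by the Litchfield-Wilcoxon method.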

HCT-116 = assay: Growth inhibition of human HCT116 cells after 48 hrs by SRB assay; type: functional; settings: HCT-116, 48 h; method in brief: as §1
[3] = Growth inhibition of human […] cells after 48 hrs by SRB assay; type: functional; method in brief: as §1
SF-268 = assay: Anticancer activity against human SF268 cells assessed as cell growth at 100 uM after 48 hrs by SRB assay; type: functional; settings: SF-268, 48 h, read-out: Activity
Method in brief: (§2)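 NCI one-dose primary screen on a three-line panel (breast MCF7, lung NCI-H460, CNS SF-268). Cells were inoculated and preincubated 24–48 h, then exposed to a single concentration of 10−4 M for 48 h. The endpoint was sulforhodamine B protein staining, and results are expressed as percent growth relative to untreated control cells. Negative values denote cytotoxicity.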

MOLT-4 = assay: Growth inhibition of human MOLT4 cells after 48 hrs by SRB assay; type: functional; settings: MOLT-4, 48 h; method in brief: as §1
U-251 = assay: Growth inhibition of human U251 cells after 48 hrs by SRB assay; type: functional; settings: U-251, 48 h
Method in brief: (§3)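 NCI ~60-cell-line five-dose screen. Cells were preincubated 24-48 h, then given compound at 10-fold dilutions from 10^-4 to 10^-8 M with 48 h continuous exposure. SRB protein stain was read by absorbance at time zero, in untreated control and with drug. GI50 was derived from [(Ti-Tz)/(C-Tz)]x100=50, TGI from Ti=Tz, and LC50 from [(Ti-Tz)/Tz]x100=-50.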

NCI-H460 [4] = assay: Growth inhibition of human NCI-H460 cells after 48 hrs by SRB assay; type: functional; settings: NCI-H460, 48 h; method in brief: as §1
BT-549 = assay: Growth inhibition of human BT549 cells after 48 hrs by SRB assay; type: functional; settings: BT-549, 48 h; for TGI: read-out: pTGI (converted); method in brief: as §1
[5] = system: Trypanosoma brucei brucei; assay: Antitrypanosomal activity against bloodstream form of Trypanosoma brucei brucei strain 90-13 assessed as inhibition of parasite growth at 10 ug/ml after 72 hrs by resazurin reduction test; type: functional; settings: strain 90-13, 72 h
Method in brief: (§4)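 Trypanosoma brucei brucei 90-13 bloodstream forms, grown in HMI9 with 10% FCS at 37 °C under 5% CO2. Log-phase parasites were seeded at 10^5 cells/mL with or without inhibitor, with stocks prepared in DMSO. After 72 h, resazurin was added and fluorescence was read at 530/590 nm after a further 4 h. Percent growth inhibition was calculated versus drug-free parasites, with DMSO as control.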

[6] = system: Trypanosoma brucei brucei; assay: Antitrypanosomal activity against bloodstream form of Trypanosoma brucei brucei strain 90-13 assessed as inhibition of parasite growth at 1 ug/ml after 72 hrs by resazurin reduction test; type: functional; settings: strain 90-13, 72 h; method in brief: as §4
MDA-MB-231 = assay: Growth inhibition of human MDA-MB-231/ATCC cells after 48 hrs by SRB assay; type: functional; settings: MDA-MB-231, 48 h; method in brief: as §1
HOP-62 = assay: Growth inhibition of human HOP62 cells after 48 hrs by SRB assay; type: functional; settings: HOP-62, 48 h; method in brief: as §1
CCRF-CEM = assay: Growth inhibition of human CCRF-CEM cells after 48 hrs by SRB assay; type: functional; method in brief: as §1
MCF7 = assay: Anticancer activity against human MCF7 cells assessed as cell growth at 100 uM after 48 hrs by SRB assay; type: functional; settings: MCF7, 48 h, read-out: Activity; method in brief: as §2
LOX IMVI = assay: Growth inhibition of human LOXIMVI cells after 48 hrs by SRB assay; type: functional; method in brief: as §1
[7] = Growth inhibition of human 786-O cells after 48 hrs by SRB assay; type: functional; settings: 786-0, 48 h; method in brief: as §1
NCI-H460 [8] = assay: Anticancer activity against human NCI-H460 cells assessed as cell growth at 100 uM after 48 hrs by SRB assay; type: functional; settings: NCI-H460, 48 h, read-out: Activity; method in brief: as §2
NCI/ADR-RES = assay: Growth inhibition of human NCI/ADR-RES cells after 48 hrs by SRB assay; type: functional; settings: for TGI: read-out: pTGI (converted); method in brief: as §1
M14 = assay: Growth inhibition of human M14 cells after 48 hrs by SRB assay; type: functional; settings: M14, 48 h; method in brief: as §1
KM12 = assay: Growth inhibition of human KM12 cells after 48 hrs by SRB assay; type: functional; settings: KM12, 48 h; method in brief: as §1
[9] = Growth inhibition of human EKVX cells after 48 hrs by SRB assay; type: functional; method in brief: as §1
[10] = Growth inhibition of human RXF393 cells after 48 hrs by SRB assay; type: functional; settings: RXF 393, 48 h; method in brief: as §1
IGROV-1 = assay: Growth inhibition of human IGROV1 cells after 48 hrs by SRB assay; type: functional; settings: IGROV-1, 48 h; method in brief: as §1
SK-MEL-5 = assay: Growth inhibition of human SK-MEL-5 cells after 48 hrs by SRB assay; type: functional; settings: SK-MEL-5, 48 h; method in brief: as §1
[11] = Growth inhibition of human UACC257 cells after 48 hrs by SRB assay; type: functional; settings: UACC-257, 48 h; method in brief: as §3

## COc1ccc2cc(C(=O)Nc3cccc(C(F)(F)F)c3)sc(=O)c2c1OC
[1]
  GI50: 3.02 µM
[1]; read-out: pTGI (converted)
  TGI: 10 µM
NCI-H23
  GI50: 6.46 µM
NCI-H23; read-out: pTGI (converted)
  TGI: 18.6 µM
PC-3
  GI50: 4.68 µM
PC-3; read-out: pTGI (converted)
  TGI: 19.5 µM
[2]
  LD50: 750 mg/kg
HCT-116
  GI50: 3.39 µM
HCT-116; read-out: pTGI (converted)
  TGI: 14.5 µM
[3]
  GI50: 2.04 µM
[3]; read-out: pTGI (converted)
  TGI: 5.75 µM
SF-268
  growth at 100 µM: 49%
MOLT-4
  GI50: 5.62 µM
MOLT-4; read-out: pTGI (converted)
  TGI: 25.7 µM
U-251
  GI50: 3.16 µM
U-251; read-out: pTGI (converted)
  TGI: 11 µM
NCI-H460 [4]
  GI50: 5.37 µM
NCI-H460 [4]; read-out: pTGI
  TGI: > 100 µM
BT-549
  GI50: 2.45 µM
  TGI: 7.08 µM
[5]
  inhibition at 10 µg/mL: 5.46%
[6]
  inhibition at 1 µg/mL: -9.98%
MDA-MB-231
  GI50: 2.09 µM
MDA-MB-231; read-out: pTGI (converted)
  TGI: 5.37 µM
HOP-62
  GI50: 5.37 µM
HOP-62; read-out: pTGI (converted)
  TGI: 16.2 µM
CCRF-CEM
  GI50: 12 µM
CCRF-CEM; read-out: pTGI (converted)
  TGI: 91.2 µM
MCF7
  growth at 100 µM: 45%
LOX IMVI
  GI50: 6.92 µM
LOX IMVI; read-out: pTGI (converted)
  TGI: 21.9 µM
[7]
  GI50: 3.39 µM
[7]; read-out: pTGI (converted)
  TGI: 12.3 µM
NCI-H460 [8]
  growth at 100 µM: 4%
NCI/ADR-RES
  GI50: 8.43 µM
  TGI: 21.9 µM
M14
  GI50: 7.76 µM
M14; read-out: pTGI (converted)
  TGI: 20 µM
KM12
  GI50: 9.55 µM
KM12; read-out: pTGI
  TGI: > 100 µM

## CC(C)OC(=O)c1cc2ccccc2c(=O)s1
[9]
  GI50: 19.1 µM
[9]; read-out: pTGI (converted)
  TGI: 52.5 µM
[10]
  GI50: 15.1 µM
[10]; read-out: pTGI (converted)
  TGI: 67.6 µM
SF-268
  growth at 100 µM: 69%
IGROV-1
  GI50: 20.9 µM
IGROV-1; read-out: pTGI
  TGI: > 100 µM
BT-549
  GI50: 24.5 µM
  TGI: 63.1 µM
MCF7
  growth at 100 µM: 87%
NCI-H460 [8]
  growth at 100 µM: 13%
SK-MEL-5
  GI50: 24.5 µM
SK-MEL-5; read-out: pTGI (converted)
  TGI: 49 µM
NCI/ADR-RES
  GI50: 26.9 µM
  TGI: 69.2 µM
[11]
  GI50: 19.5 µM
[11]; read-out: pTGI (converted)
  TGI: 66.1 µM
